What was measured:
[1] = Cmax in Sprague-Dawley rat at 2 mg/kg, po; format: ADME, organism-based; set-up: dose 2 mg/kg, route oral; conditions: in vivo
[2] = Apparent oral clearance in Sprague-Dawley rat at 2 mg/kg, po; format: ADME, organism-based; set-up: dose 2 mg/kg, route oral; conditions: in vivo
[3] = tested on: Respiratory syncytial virus; assay: Antiviral activity against RSV B in Hep2 cells by plaque assay; format: functional, organism-based; conditions: human respiratory syncytial virus, HEp-2
[4] = tested on: Respiratory syncytial virus; assay: Antiviral activity against RSV Long in Hep2 cells by plaque assay; format: functional, organism-based; conditions: human respiratory syncytial virus, HEp-2
HEp-2 = assay: Cytotoxicity against Hep2 cell at 50 uM; format: functional, cell-based; conditions: Homo sapiens
Procedure, shortened: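 Run alongside the whole-cell antiviral XTT assay, without virus, to measure compound toxicity to the cells. The read-out is XTT.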

[5] = Half life in Sprague-Dawley rat at 2 mg/kg, po; format: ADME, organism-based; set-up: dose 2 mg/kg, route oral; conditions: in vivo
[6] = Half life in Sprague-Dawley rat at 2 mg/kg, iv; format: ADME, organism-based; set-up: dose 2 mg/kg, route intravenous; conditions: in vivo
[7] = Cmax in Sprague-Dawley rat at 2 mg/kg, iv; format: ADME, organism-based; set-up: dose 2 mg/kg, route intravenous; conditions: in vivo
[8] = tested on: Respiratory syncytial virus; assay: Antiviral activity against RSV B in Hep2 cells by ELISA; format: functional, organism-based; conditions: human respiratory syncytial virus, HEp-2
Rattus norvegicus [9] = assay: Volume of distribution in Sprague-Dawley rat at 2 mg/kg, po; format: ADME, organism-based; set-up: dose 2 mg/kg, route oral; conditions: in vivo
[10] = tested on: Respiratory syncytial virus; assay: Antiviral activity against RSV RSS in Hep2 cells by ELISA; format: functional, organism-based; conditions: human respiratory syncytial virus, HEp-2
[11] = Tmax in Sprague-Dawley rat at 25 mg/kg, po; format: ADME, organism-based; set-up: dose 25 mg/kg, route oral; conditions: in vivo
[12] = Half life in Sprague-Dawley rat at 25 mg/kg, po; format: ADME, organism-based; set-up: dose 25 mg/kg, route oral; conditions: in vivo
[13] = tested on: Respiratory syncytial virus; assay: Antiviral activity against RSV RSS in Hep2 cells by whole cell XTT assay; format: functional, organism-based; conditions: human respiratory syncytial virus, HEp-2
Procedure, shortened: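 Primary whole-cell assay with XTT read-out of infected cells. Parallel cultures without virus were run to measure compound cytotoxicity. IC50 values were derived.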

[14] = Tmax in Sprague-Dawley rat at 2 mg/kg, po; format: ADME, organism-based; set-up: dose 2 mg/kg, route oral; conditions: in vivo
[15] = Tmax in Sprague-Dawley rat at 2 mg/kg, iv; format: ADME, organism-based; set-up: dose 2 mg/kg, route intravenous; conditions: in vivo
[16] = Cmax in Sprague-Dawley rat at 25 mg/kg, po; format: ADME, organism-based; set-up: dose 25 mg/kg, route oral; conditions: in vivo
Rattus norvegicus [17] = assay: Volume of distribution in Sprague-Dawley rat at 25 mg/kg, po; format: ADME, organism-based; set-up: dose 25 mg/kg, route oral; conditions: in vivo
[18] = tested on: Respiratory syncytial virus; assay: Antiviral activity against RSV Long in Hep2 cells by ELISA; format: functional, organism-based; conditions: human respiratory syncytial virus, HEp-2
[19] = Volume of distribution in Sprague-Dawley rat at 2 mg/kg, iv; format: ADME, organism-based; set-up: dose 2 mg/kg, route intravenous; conditions: in vivo, read-out: Vdss
[20] = Apparent oral clearance in Sprague-Dawley rat at 25 mg/kg, po; format: ADME, organism-based; set-up: dose 25 mg/kg, route oral; conditions: in vivo
[21] = Clearance in Sprague-Dawley rat at 2 mg/kg, iv; format: ADME, organism-based; set-up: dose 2 mg/kg, route intravenous; conditions: in vivo
[22] = tested on: Respiratory syncytial virus; assay: Antiviral activity against RSV RSS in Hep2 cells by plaque assay; format: functional, organism-based; conditions: human respiratory syncytial virus, HEp-2
[23] = Oral bioavailability in Sprague-Dawley rat at 2 mg/kg, po; format: ADME, organism-based; conditions: in vivo

## CC(=O)NC1N=C(c2ccccc2)c2ccccc2NC1=O (centres undefined)
[1]
  Cmax: 616 ng/mL
[2]
  CL/F: 4.9 mL/min/kg
[3]
  IC50: 3.6 µM
[4]
  IC50: 7.2 µM
HEp-2
  Activity: Not toxic
[5]
  half-life: 5.9 h
[6]
  half-life: 5 h
[7]
  Cmax: 2400 ng/mL
[8]
  IC50: 17.8 µM
Rattus norvegicus [9]
  Vdss: 4.2 L/kg
[10]
  IC50: 9.3 µM
[11]
  Tmax: 1.5 h
[12]
  half-life: 4.4 h
[13]
  IC50: 8.6 µM
[14]
  Tmax: 2.6 h
[15]
  Tmax: 4.8 min
[16]
  Cmax: 7930 ng/mL
Rattus norvegicus [17]
  Vdss: 2.7 L/kg
[18]
  IC50: 17.6 µM
[19]
  Vd: 2.2 L/kg
[20]
  CL/F: 7.3 mL/min/kg
[21]
  clearance: 5.3 mL/min/kg
[22]
  IC50: 7.1 µM
[23]
  bioavailability: 77%

Source: ChEMBL document CHEMBL1146087, “1,4-Benzodiazepines as inhibitors of respiratory syncytial virus” (J Med Chem, 2006)
